The values that follow come from ChEMBL document CHEMBL1123424, “Conformationally defined adrenergic agents. 2. Catechol imidazoline derivatives: biological effects at alpha 1 and alpha 2 adrenergic receptors” (J Med Chem, 1986).

Experiment [1] has as its target T1, Adrenergic receptor alpha-2 (Rattus norvegicus, UniProt P22086+P19328+P22909).
T1 sequence (P22086 whole entry): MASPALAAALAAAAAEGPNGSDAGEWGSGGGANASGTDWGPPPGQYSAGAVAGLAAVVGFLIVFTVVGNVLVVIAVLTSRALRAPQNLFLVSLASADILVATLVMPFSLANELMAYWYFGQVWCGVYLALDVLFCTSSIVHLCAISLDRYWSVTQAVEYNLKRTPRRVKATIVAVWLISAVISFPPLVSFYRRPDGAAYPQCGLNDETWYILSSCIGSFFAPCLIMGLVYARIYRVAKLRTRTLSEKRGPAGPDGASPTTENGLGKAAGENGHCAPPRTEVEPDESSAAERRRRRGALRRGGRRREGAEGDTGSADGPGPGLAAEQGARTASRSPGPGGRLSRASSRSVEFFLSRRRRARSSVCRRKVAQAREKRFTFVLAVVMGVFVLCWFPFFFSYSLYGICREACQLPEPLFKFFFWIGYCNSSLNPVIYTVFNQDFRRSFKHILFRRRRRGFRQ
T1 sequence (P19328 whole entry): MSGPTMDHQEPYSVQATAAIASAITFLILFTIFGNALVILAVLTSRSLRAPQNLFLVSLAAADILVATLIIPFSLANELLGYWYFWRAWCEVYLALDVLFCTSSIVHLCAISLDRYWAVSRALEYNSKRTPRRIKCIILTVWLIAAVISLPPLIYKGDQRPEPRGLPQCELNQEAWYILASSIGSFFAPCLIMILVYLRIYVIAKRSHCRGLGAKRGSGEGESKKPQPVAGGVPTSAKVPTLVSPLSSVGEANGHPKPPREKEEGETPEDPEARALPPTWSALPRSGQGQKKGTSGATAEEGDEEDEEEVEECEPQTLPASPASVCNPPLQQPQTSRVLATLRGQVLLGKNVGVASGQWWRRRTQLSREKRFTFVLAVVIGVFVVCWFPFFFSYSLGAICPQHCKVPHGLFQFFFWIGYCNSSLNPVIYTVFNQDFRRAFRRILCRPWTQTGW
T1 sequence (P22909 whole entry): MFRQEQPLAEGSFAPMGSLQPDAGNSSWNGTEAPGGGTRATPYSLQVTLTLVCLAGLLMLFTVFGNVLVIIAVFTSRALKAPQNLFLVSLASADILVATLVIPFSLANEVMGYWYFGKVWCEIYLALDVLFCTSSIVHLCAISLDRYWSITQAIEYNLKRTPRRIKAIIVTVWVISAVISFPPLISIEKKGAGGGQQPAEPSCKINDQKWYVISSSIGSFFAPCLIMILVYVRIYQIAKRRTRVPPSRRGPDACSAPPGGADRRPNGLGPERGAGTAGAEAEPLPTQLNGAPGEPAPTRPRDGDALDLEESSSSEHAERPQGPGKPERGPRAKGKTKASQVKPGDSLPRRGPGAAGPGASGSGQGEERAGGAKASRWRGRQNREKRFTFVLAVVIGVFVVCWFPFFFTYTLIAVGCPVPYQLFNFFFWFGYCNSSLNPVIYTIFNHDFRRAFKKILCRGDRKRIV
Nature of the experiment: The compound was evaluated for the binding affinity towards alpha-2 adrenergic receptor from rat cortex. An outline of the steps: (§1)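 Washed membranes of pooled male Sprague-Dawley rat cerebral cortex in 50 mM Tris-HCl pH 7.7, 50-150 μg/mL protein. [3H]rauwolscine incubated 2 h at 4 °C, then filtration. Nonspecific binding with phentolamine 10⁻⁵ M. At least four test concentrations between 10⁻¹⁰ and 10⁻³ M, in duplicate. IC50 from logit-log plot, Ki by Cheng-Prusoff.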

Experiment [2] has as its target T1, Adrenergic receptor alpha-2. Briefly: The compound was evaluated for the inhibition of [3H]rauwolscine binding to alpha-2-adrenergic receptor from rat cortex. An outline of the steps:
as §1

Experiment [3] has as its target T2, Adrenergic receptor alpha-1 (Rattus norvegicus, UniProt P15823+P23944+P43140).
T2 sequence (P15823 whole entry): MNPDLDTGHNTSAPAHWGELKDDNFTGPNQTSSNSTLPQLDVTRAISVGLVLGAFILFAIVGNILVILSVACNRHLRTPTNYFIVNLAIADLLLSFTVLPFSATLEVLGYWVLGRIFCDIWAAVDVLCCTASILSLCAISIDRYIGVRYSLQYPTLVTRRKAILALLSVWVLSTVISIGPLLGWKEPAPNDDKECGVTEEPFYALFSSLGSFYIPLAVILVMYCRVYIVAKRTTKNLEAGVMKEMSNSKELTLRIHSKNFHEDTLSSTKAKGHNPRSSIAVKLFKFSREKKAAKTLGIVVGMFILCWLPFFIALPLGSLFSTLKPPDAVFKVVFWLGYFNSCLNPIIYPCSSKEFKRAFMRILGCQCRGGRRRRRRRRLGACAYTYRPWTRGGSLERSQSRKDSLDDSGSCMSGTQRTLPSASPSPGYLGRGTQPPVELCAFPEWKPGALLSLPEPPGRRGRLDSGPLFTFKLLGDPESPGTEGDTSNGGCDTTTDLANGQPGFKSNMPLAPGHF
T2 sequence (P23944 whole entry): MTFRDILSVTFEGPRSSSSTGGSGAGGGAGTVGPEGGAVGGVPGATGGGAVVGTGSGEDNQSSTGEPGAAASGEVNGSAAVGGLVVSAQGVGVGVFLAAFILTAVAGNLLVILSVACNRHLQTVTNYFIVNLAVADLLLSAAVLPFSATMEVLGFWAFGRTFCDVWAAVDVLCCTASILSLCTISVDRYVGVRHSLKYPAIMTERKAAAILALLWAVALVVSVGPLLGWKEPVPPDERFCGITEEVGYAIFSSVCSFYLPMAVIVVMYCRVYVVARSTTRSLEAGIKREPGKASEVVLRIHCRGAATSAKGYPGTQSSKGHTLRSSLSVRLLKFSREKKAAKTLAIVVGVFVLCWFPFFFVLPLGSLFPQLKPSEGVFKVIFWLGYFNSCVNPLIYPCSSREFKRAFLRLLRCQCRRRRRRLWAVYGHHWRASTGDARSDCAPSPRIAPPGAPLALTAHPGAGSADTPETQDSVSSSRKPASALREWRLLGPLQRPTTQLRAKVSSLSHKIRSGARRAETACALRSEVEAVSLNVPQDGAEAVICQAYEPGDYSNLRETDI
T2 sequence (P43140 whole entry): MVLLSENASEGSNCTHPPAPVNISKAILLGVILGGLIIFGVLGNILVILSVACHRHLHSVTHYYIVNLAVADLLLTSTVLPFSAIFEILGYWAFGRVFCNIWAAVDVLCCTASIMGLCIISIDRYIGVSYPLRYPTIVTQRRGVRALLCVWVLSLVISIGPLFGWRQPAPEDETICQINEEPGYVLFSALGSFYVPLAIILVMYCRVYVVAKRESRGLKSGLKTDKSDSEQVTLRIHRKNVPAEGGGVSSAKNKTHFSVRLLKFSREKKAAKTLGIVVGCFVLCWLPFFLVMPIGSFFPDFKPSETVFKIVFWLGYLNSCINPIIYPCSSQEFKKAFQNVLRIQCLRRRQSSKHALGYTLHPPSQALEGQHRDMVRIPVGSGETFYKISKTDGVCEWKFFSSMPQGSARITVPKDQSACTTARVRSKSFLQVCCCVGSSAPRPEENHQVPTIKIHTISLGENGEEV
Briefly: The compound was evaluated for the inhibition of [3H]prazosin binding to alpha-1 adrenergic receptor from rat liver. An outline of the steps:
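Washed rat liver membranes (male Sprague-Dawley) in 50 mM Tris-HCl pH 7.7, 50-150 μg/mL protein. [3H]prazosin incubated 50 min at 25 °C, then filtration. Nonspecific binding with phentolamine 10⁻⁵ M. At least four test concentrations between 10⁻¹⁰ and 10⁻³ M, in duplicate. IC50 from logit-log plot, Ki by Cheng-Prusoff.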

The species named for experiment [4] is Canis familiaris. Nature of the experiment: The compound was evaluated for the alpha-2-adrenergic activity in PBZ-pretreated dog saphenous vein as EED50 CPD. Format: functional, Canis lupus familiaris. In short, it runs like this: (§2)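 Dog saphenous vein strips, gassed 95% O2/5% CO2, 37 °C, pH 7.45, 2 g preload, isometric contraction. After 15-20 min equilibration, maximal NE contraction (1 × 10⁻⁴ M) and 60 min wash. Phenoxybenzamine 1 × 10⁻⁷ M for 30 min, 60 min washout. Control cumulative NE curve, washout 45-60 min, then cumulative test-agonist curve. Index = ED50 NE/ED50 CPD per experiment, averaged.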

For experiment [5], the target named is Adrenergic receptor alpha-2 (Homo sapiens) (UniProt P08913+P18825+P18089). Nature of the experiment: Index is the ratio between ED50 value of Norepinephrine to test compound at alpha-2 adrenergic receptor. An outline of the steps:
as §2

The species entered for experiment [6] is Canis familiaris. Briefly: The compound was evaluated for the alpha-2-adrenergic activity in PBZ-pretreated dog saphenous vein as E max. Format: functional. As to conditions: Canis lupus familiaris. In short, it runs like this:
as §2

The species entered for a further experiment is Oryctolagus cuniculus. Briefly: The compound was evaluated for the alpha-1-adrenergic activity in isolated rabbit aortic tissue as E max. It counts as functional. The settings on record: Aorta. An outline of the steps:
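Rabbit aorta helical strip in Krebs buffer, pH 7.4, 37 °C, 2 g initial tension, isometric contraction. […] Washout every 10-15 min for 60-90 min, then cumulative test-compound curve in the same tissue. Index = ED50 NE/ED50 CPD, calculated per experiment, then averaged.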

The target of experiment [7] is Adrenergic receptor alpha-1 (Homo sapiens) (UniProt P35348+P25100+P35368). Briefly: Index is the ratio between ED50 value of Norepinephrine to test compound at alpha-1 adrenergic receptor.

For the molecule `Br.Oc1ccc2c(c1O)CCCCC2C1=NCCN1` (stereo not given), the Ki amounted to 4 µM in experiment [1] and 13 µM in experiment [3]. The half-maximal inhibitory concentration (IC50) in experiment [2] stood at 4.2 µM; in experiment [3] it was 56 µM. Also, the ED50 in the experiment filed under Canis familiaris [4] came to 350. For the same molecule, the Ratio in experiment [5] turned out to be 0.03.
Take `Br.Oc1ccc2c(c1O)CC2C1=NCCN1` (stereo not given): the Ki is 0.046 µM in experiment [1] and 1.1 µM in experiment [3]. Moreover, the values for the IC50 in experiment [2] and in experiment [3] were 0.049 µM and 4.4 µM, respectively. The Emax in the experiment filed under Canis familiaris [6] was determined as 67%; in the experiment filed under Oryctolagus cuniculus, 98%. Also, the Ratio in experiment [7] is 0.4; in experiment [5], 1.8.
On to `Br.Oc1ccc2c(c1O)CCCC2C1=NCCN1` (stereo not given), for which the Ki in experiment [1] came out at 0.0065 µM; in experiment [3], 0.4 µM. Besides, the IC50 was determined as 0.007 µM in experiment [2] and 2.5 µM in experiment [3]. The Emax stood at 102% in the experiment filed under Canis familiaris [6] and 114% in the experiment listed under Oryctolagus cuniculus. In addition, the Ratio in experiment [7] turned out to be 13; in experiment [5] it was 188.
For `Br.Oc1ccc2c(c1O)CCC2C1=NCCN1` (stereo not given), the Ki in experiment [1] amounted to 0.0031 µM; in experiment [3], 0.35 µM. Also, the results for the IC50 in experiment [2] and in experiment [3] were 0.0033 µM and 1.57 µM, respectively. Besides, the Emax in the experiment filed under Canis familiaris [6] is 102%; in the experiment listed under Oryctolagus cuniculus, 124%. In addition, the Ratio was 12 in experiment [7] and 22 in experiment [5].

By Ki is commonly meant the dissociation constant of the complex between target and ligand, obtained from inhibition or displacement. Usually IC50 stands for the concentration needed to halve the response being measured. The low end stands for greater potency in that assay, the high end for weaker potency in that assay. As usually defined, the Emax is the greatest response seen or fitted, relative to the assay's reference.
